Hits are enriched below; roughly 5.6% of the tested compounds scored in any of these assays.
UPR CHOP act – activators of apoptotic CHOP UPR arm, primary screen, cell-based, CHO-CHOP luciferase reporter, luminescence, uHTS. activation, % at 10 µM. AID 449763, 2010. actives 0.34% (n = 330,000). UPR activation; percent of tunicamycin response over DMSO baseline;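 active = at 10 µM dose, activation of 40% or more, normalized to positive control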;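 also: 100% = tunicamycin at 10 µg/mL and 0% = DMSO alone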
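assay system = CHO CHOP reporter cells | amount = 500 CHO-CHOP cells per well | buffer or medium = F12 with 10% FBS | incubation = 16-18 h cell attachment, then 6 h compound exposure, 37 °C | detection = luminescence read with Steady-Glo | read-out = percent activation relative to tunicamycin control | controls = tunicamycin high control, DMSO low control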
MPTP block – mitochondrial permeability transition pore inhibitors, primary screen, biochemical, isolated mouse mitochondria, absorbance | Ca2+ swelling absorbance, 30 min | inhibition, % at 10 µM | actives 1.4% (n = 360,000);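 active = inhibition of 50% or more, scaled per plate between neutral and stimulator controls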;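 also: 0% = DMSO wells given calcium and 100% = 1 mM EGTA wells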
CHOP inh – inhibitors of CHOP promoter induction, primary screen, cell-based, unfolded protein response, luciferase reporter. CHO-K1 CHOP-promoter luciferase, tunicamycin-induced, 15-18 h. inhibition, % at 10 µM. actives 3.8% (n = 220,000). AID 2732, 2010;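 active = compounds that reduced the stress-induced luciferase reporter signal by more than about 70% of percent inhibition, limit read from the data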;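 also: 0% = tunicamycin plus vehicle and 100% = wells without tunicamycin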
UPR XBP1 act – activators of adaptive XBP1 UPR arm, primary screen, cell-based, CHO-XBP1 luciferase reporter, luminescence, uHTS; IRE1-XBP1 UPR activation; percent of tunicamycin response, DMSO as zero; activation, % at 20 µM; actives 0.33% (n = 330,000); AID 463104, 2010;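 active = versus positive control, 20 µM dose yields 30% or more activation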;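 also: 100% = tunicamycin at 10 µg/mL and 0% = DMSO only wells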
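Material: IRE1-XBP1 luciferase reporter CHO line / Quantity: one thousand reporter cells per well / Buffer or medium: F12 with 10% serum / Compound: 20 µM single concentration, DMSO 1% / Times: 6 h treatment, 37 °C / Detection: Steady-Glo luciferase glow luminescence, 10 min after reagent addition / Benchmarks: tunicamycin high, DMSO low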
aDG glyco up – activators of alpha-DG glycosylation, primary screen, uHTS, Pro5-aDG cells, AlphaScreen. alpha-DG glycosylation AlphaScreen (IIH6); 0% Pro5, 100% B10-LARGE cell signal. activation, % at 10 µM. actives 0.22% (n = 360,000);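 active = activation of at least 8% versus controls, or a plate z-score of at least 8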;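 also: Pro5 are CHO cells carrying HIG-tagged alpha-DG that lacks glycosylation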
NR3A LBD binder – binders of NR3A ligand-binding domain, primary screen, biophysical, differential scanning fluorimetry, uHTS; NR3A LBD differential scanning fluorimetry, Tm shift; 0% = protein alone, 100% = glycine-bound protein; Tm shift relative to glycine control, % at 25 µM; actives 2.5% (n = 340,000); AID 1259313, 2017;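 active = melting temperature shift of at least 10% of the positive control shift, at one fixed dose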
aDG glyco conf – alpha-DG glycosylation enhancers, retest, confirmation, single concentration, Pro5-aDG cells; actives 17% (n = 600); shares compounds with aDG glyco up; AID 651671, 2012; IIH6 AlphaLISA; scaled to LARGE-overexpressing B10 cells as 100%; activation, % at 10 µM (by protocol);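 active = activation of at least 7% in one or more replicates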;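 also: cells exposed to compound for two days before detection; 0% = DMSO-treated Pro5 cells and 100% = DMSO-treated B10-LARGE cells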
* marks the source's active call; other numbers are inactive results; · = no result given.

SMILES | UPR CHOP act | MPTP block | CHOP inh | UPR XBP1 act | aDG glyco up | NR3A LBD binder | aDG glyco conf
Cc1ccc(S(=O)(=O)NCCCNS(=O)(=O)c2ccccc2[N+](=O)[O-])cc1 | -2.1 | 0.9 | · | -3.0 | -0.1 | 3.3 | ·
CC(C)(C)C(=O)/C=c1\[nH]c(=O)/c(=C\c2ccccc2F)s1 | 3.1 | 12.1 | 60.2 | 1.0 | -0.1 | -2.9 | ·
CCOC(=O)C1CCN(Cc2cc(C(C)C)c(O)c(C(C)C)c2)CC1 | 2.6 | -0.8 | 1.4 | 5.5 | 6.4* | -0.6 | 1.1
COc1ccc(Br)c(C(=O)NCC2CCCCC2)c1 | -1.7 | 0.1 | · | 13.3 | 0.1 | -1.8 | ·
N/C(=N\OC(=O)Nc1ccccc1)c1ncc([N+](=O)[O-])s1 | 24.6 | 3.8 | -50.5 | 4.1 | 2.8* | 35.8* | 3.3*
O=c1ccc(-c2ccccc2)nn1Cc1ccc(F)cc1 | 2.3 | 0.2 | · | -2.8 | 0.0 | 0.0 | ·
CN1CC(=O)N(CC(=O)Nc2ccc(Cl)c(C(F)(F)F)c2)C1=O | -2.1 | -1.2 | 14.9 | -1.5 | 5.9* | 0.8 | 0.6
O=[N+]([O-])c1nn(-c2ccc3c(c2)OCCO3)n(O)c1=NC1CCCC1 | 5.7 | 2.8 | 44.3 | 0.9 | 0.1 | 3.6 | ·
COc1ccccc1C(=O)NCCC(=O)NCC(c1ccc(F)cc1)N1CCOCC1 (stereo unspecified) | 0.4 | -0.8 | · | 1.2 | -0.2 | 2.5 | ·
Cc1ccc(N2CCN(/N=C/c3ccncc3)CC2)cc1 | 0.4 | 4.3 | 36.4 | -1.1 | 3.3 | 0.2 | ·
CC(Oc1cccc(Cl)c1)C(=O)Nc1ccc(S(=O)(=O)N(C)C2CCN(C)CC2)cc1 (stereo unspecified) | -1.2 | 0.6 | · | 0.8 | 5.7* | -3.6 | 5.3*
COC(=O)c1c(NC(=O)CSc2nnc(-c3ccco3)n2C)sc(C)c1C | 1.0 | 1.4 | 4.1 | 4.0 | 6.1* | 5.1 | -0.1
CC[C@]12c3[nH]c4ccc(Cl)cc4c3CCN1C(=O)[C@@H](CC(=O)NCCc1ccccn1)C[C@@H]2C(=O)N1CCN(C(=O)C2CC2)CC1 | -0.1 | -0.7 | · | 2.6 | 7.9* | -0.2 | 2.0
CN(C)c1nc(Oc2ccc(=O)n(C)n2)nc(N2CCOCC2)n1 | -0.4 | -0.8 | -4.5 | 2.4 | 6.9* | -5.3 | 0.2
Cn1c(=NC(=O)c2ccco2)sc2ccccc21 | 2.1 | 2.5 | 19.4 | -5.3 | -0.4 | 2.2 | ·
COc1ccc(Cc2nc(-c3ccc(NC(=O)c4cccnc4)cc3)no2)cc1 | -0.4 | -1.5 | 23.5 | -0.3 | 7.5* | -1.6 | 6.7*
O=C(CCN1C(=O)c2ccccc2C1=O)NCc1ccc(Cl)cc1 | 2.5 | -0.4 | · | -0.4 | 2.7* | -0.4 | 0.4
OCc1ccc2c(c1)c(-c1ccc3c(c1)OCCO3)c(-c1ccccc1)n2-c1ccccc1 | 2.2 | 0.6 | · | 0.3 | 0.1 | -5.2 | ·
CNc1nc(-c2c[nH]c3ccccc23)cs1 | 1.9 | -0.8 | 8.5 | -2.4 | 10.9* | -7.4 | 7.9*
CN(CC(=O)Nc1ccc(F)c(F)c1F)C(=O)c1nn(Cc2ccccc2)c(=O)c2ccccc12 | 0.3 | 0.7 | · | -1.1 | -0.2 | 1.7 | ·
O=S(=O)(c1cccc(C(F)(F)F)c1)N1CCC(c2cc(-c3cccc4ccccc34)n[nH]2)CC1 | 0.7 | -0.8 | 55.7 | 2.5 | 0.4 | -2.0 | ·
O=C(Nc1ccccc1F)c1ccc([N+](=O)[O-])s1 | 1.8 | -1.0 | 0.2 | 1.3 | 16.3* | 0.2 | 3.7*
Cc1ccc(S(=O)(=O)NC(=O)NCc2ccccn2)cc1 | -0.4 | -1.4 | 31.8 | -1.3 | 51.4* | -1.1 | -0.6
c1ccc(-c2nnc(CN3CCN(C(c4ccccc4)c4ccccc4)CC3)o2)cc1 | 3.1 | -0.4 | 62.8 | -0.7 | 6.8* | 2.4 | 0.1
CCN1CCc2c(sc(NC(=O)c3ccc(S(=O)(=O)N4CCCC4)cc3)c2C(=O)NC)C1 | 2.6 | 0.1 | · | -2.2 | 46.6* | -1.2 | 0.0
SMILES | UPR CHOP act | MPTP block | CHOP inh | UPR XBP1 act | aDG glyco up | NR3A LBD binder | aDG glyco conf
CC(=O)c1c(C)[nH]c(C(=O)OCc2ccc(Br)cc2)c1C | 4.3 | 8.1 | 35.2 | 2.7 | 9.0* | -30.5 | 0.3
Cc1nn(-c2ccccc2)c2sc(C(=O)NNC(=O)COc3ccccc3)cc12 | -1.9 | 3.7 | -27.8 | 1.8 | 0.2 | -3.1 | ·
O=c1onc2cnc3ccccc3n12 | · | · | 9.8 | · | · | · | ·
Cc1cc(=O)oc2cc(OCC(=O)N3CCc4ccccc4C3)ccc12 | -0.4 | -1.6 | -1.0 | 2.1 | 4.2* | -0.1 | 0.5
O=C(O)c1cc(S(=O)(=O)Nc2ccccc2C(=O)O)ccc1O | 2.6 | -0.3 | -10.1 | 2.1 | 0.0 | -7.7 | ·
COc1ccc2cc(CN(C(=O)Nc3ccccc3)C3CCCC3)c(=O)[nH]c2c1 | 0.0 | 2.6 | 3.4 | 1.1 | 16.2* | -5.1 | -0.7
CCCCCCNC(=O)Nc1ccccc1 | 5.0 | 0.8 | 15.5 | 0.3 | 0.1 | 1.5 | ·
CCC(c1nnnn1-c1ccc2c(c1)OCCO2)N1CCN(c2ccc(C(F)(F)F)cc2[N+](=O)[O-])CC1 (stereo unspecified) | · | -0.5 | · | · | -0.1 | · | ·
O=C(Nc1nnc(S(=O)(=O)N2CCOCC2)s1)c1ccc(F)cc1 | 0.0 | -0.2 | · | -0.6 | 8.7* | -8.0 | -0.6
COc1ccccc1Cc1c(-c2ccc(C#N)cc2)nc2c3ccccc3ccn12 | · | 0.9 | · | · | 8.9* | · | 3.0
Cc1ccc(S(=O)(=O)NCC(=O)NCC(=O)N(C)Cc2ccc(Br)s2)cc1C | · | 0.1 | · | · | 0.2 | · | ·
COc1ccc(C2N=C(c3ccccc3)NO2)cc1OC (stereo unspecified) | 6.7 | 2.8 | · | 2.6 | 2.8* | -0.7 | 0.1
O=C(Nc1cccc2ccccc12)c1ccc([N+](=O)[O-])s1 | -0.6 | 26.7 | 2.9 | -2.3 | 12.5* | -4.5 | 5.7*
Cc1ccc(Nc2ccc(C(N)=O)cc2[N+](=O)[O-])cc1C | 0.2 | 8.2 | 10.2 | -0.7 | 0.5 | -1.0 | ·

Screens: PubChem BioAssay, several laboratories
